BindingDB's records for doi:10.1016/j.bmc.2012.11.002 (China Pharmaceutical University, 2012)

Target: Tissue factor (Homo sapiens, UniProt P13726)
Assay: Inhibition of tissue factor procoagulant activity in LPS-stimulated human THP1 cells preincubated for 1 hr before LPS addition measured after 5 hrs
How it was run: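 THP-1 cells grown in RPMI-1640 with 10% heat-inactivated FCS, 37 °C, 5% CO2. Cells at 1 × 10⁶/mL pretreated 1 h with compound or 0.1% DMSO vehicle, then given 500 ng/mL LPS for 5 h. Cells were pelleted, resuspended, frozen/thawed three times, and the lysate incubated with prothrombin complex plus CaCl₂ (pH 7.3) 15 min at 37 °C. Factor Xa chromogenic substrate (0.5 mM) with EDTA was added and A405 read.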

Sequence of Tissue factor (P13726 whole entry): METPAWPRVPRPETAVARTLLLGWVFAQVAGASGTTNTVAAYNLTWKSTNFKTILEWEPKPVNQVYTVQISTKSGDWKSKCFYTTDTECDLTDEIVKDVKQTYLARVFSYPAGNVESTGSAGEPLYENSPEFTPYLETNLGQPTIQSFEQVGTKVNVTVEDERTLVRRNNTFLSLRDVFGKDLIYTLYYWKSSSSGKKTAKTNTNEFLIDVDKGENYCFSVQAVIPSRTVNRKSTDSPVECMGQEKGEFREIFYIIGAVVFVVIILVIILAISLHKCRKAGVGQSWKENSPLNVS

Row | Structure (SMILES) | IC50
1 | CCCCCC(=O)Oc1c(OC)ccc2c1CN1CCc3cc4c(cc3C1C2)OCO4 (centres undefined) | 1500 nM
2 | COc1ccc2c(c1O[C@@H]1O[C@H](CO)[C@@H](O)[C@H](O)[C@H]1O)CN1CCc3cc4c(cc3[C@@H]1C2)OCO4 | 39 nM
3 | COc1ccc2c(c1OC(=O)c1ccccc1OC(C)=O)CN1CCc3cc4c(cc3C1C2)OCO4 (centres undefined) | 555 nM
4 | COc1ccc2c(c1OC(=O)/C=C/c1ccccc1)CN1CCc3cc4c(cc3C1C2)OCO4 (centres undefined) | 3.8 nM
5 | COc1cc2c(cc1OC)[C@@H]1Cc3ccc(O)c(OC)c3CN1CC2 [(-)-Corydalmine] | 152 nM
6 | COc1ccc2c(c1OC)CN1CCc3cc4c(cc3C1C2)OCO4 (centres undefined) [9,10-dimethoxy-5,8,13,13a-tetrahydro-6H-[1,3]dioxolo[4,5-g]isoquino[3,2-a]isoquinoline] | 8.4 nM
7 | COc1cc2c(cc1OC)[C@H]1Cc3ccc(OC)c(O[C@@H]4O[C@H](CO)[C@@H](O)[C@H](O)[C@H]4O)c3CN1CC2 | 13 nM
8 | COc1ccc2c(c1O[C@@H]1O[C@H](CO)[C@@H](O)[C@H](O)[C@H]1O)CN1CCc3cc4c(cc3[C@H]1C2)OCO4 | 8.8 nM
9 | COc1ccc2c(c1O)CN1CCc3cc4c(cc3[C@@H]1C2)OCO4 | 36 nM
10 | COc1cc2c(cc1OC)C1Cc3ccc(OC)c(O)c3CN1CC2 (centres undefined) | 187 nM
11 | COc1cc2c(cc1OC)[C@@H]1Cc3ccc(OC)c(OC)c3CN1CC2 [(-)-Tetrahydropalmatine] | 23 nM
12 | COc1cc(/C=C/C(=O)Oc2c(OC)ccc3c2CN2CCc4cc5c(cc4C2C3)OCO5)ccc1OC(C)=O (centres undefined) | 202 nM
13 | CCC(=O)Oc1c(OC)ccc2c1CN1CCc3cc4c(cc3C1C2)OCO4 (centres undefined) | 119 nM
14 | COc1ccc2c(c1OC(C)=O)CN1CCc3cc4c(cc3C1C2)OCO4 (centres undefined) | 63 nM
15 | COc1ccc2c(c1OC(=O)c1ccccc1)CN1CCc3cc4c(cc3C1C2)OCO4 (centres undefined) | 377 nM
16 | COc1ccc2c(c1OC)CN1CCc3cc(O)c(O)cc3C1C2 (centres undefined) | 969 nM
17 | COc1cc2c(cc1OC)C1Cc3ccc(OC)c(OC)c3CN1CC2 (centres undefined) [2,3,9,10-Tetramethoxy-5,8,13,13a-tetrahydro-6H-isoquino[3,2-a]isoquinoline] | 15 nM
18 | COc1cc2c(cc1OC)[C@@H]1Cc3ccc(OC)c(O[C@@H]4O[C@H](CO)[C@@H](O)[C@H](O)[C@H]4O)c3CN1CC2 | 17 nM
19 | COc1ccc2c(c1O)CN1CCc3cc4c(cc3[C@H]1C2)OCO4 [R-(+)-Tetrahydroberberrubine] | 6.8 nM
